# In ChEMBL document CHEMBL1649383, “Mode of action of epoxyphomalins A and B and characterization of related metabolites from the marine-derived fungus Paraconiothyrium sp” (J Nat Prod, 2010):
# Assays:
# [1] = Cytotoxicity against human GXF251L cells at 1 ug/ml relative to control; type: functional
# [2] = Cytotoxicity against human CNXF 498NL cells at 0.1 ug/ml relative to control; type: functional
# [3] = Cytotoxicity against human GXF251L cells at 10 ug/ml relative to control; type: functional
# [4] = Cytotoxicity against human CNXF 498NL cells at 0.01 ug/ml relative to control; type: functional
# [5] = test system: CWR22R; assay: Cytotoxicity against human 22Rv1 cells at 0.01 ug/ml relative to control; type: functional
# [6] = Cytotoxicity against human MEXF 394NL cells at 0.01 ug/ml relative to control; type: functional
# [7] = Cytotoxicity against human PC3M cells at 10 ug/ml relative to control; type: functional, PC-3M
# [8] = test system: LNCaP; assay: Cytotoxicity against human LNCAP cells at 0.001 ug/ml relative to control; type: functional
# [9] = test system: MCF7; assay: Cytotoxicity against human MCF7 cells; type: functional, cell-based
# Outline: (§1)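 Monolayer cell survival and proliferation assay run across a panel of 36 human tumour cell lines; IC50 values determined.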
# [10] = test system: HT-29; assay: Cytotoxicity against human HT-29 cells at 10 ug/ml relative to control; type: functional
# [11] = Cytotoxicity against human LXFA 629L cells; type: functional, cell-based; outline: as §1
# [12] = test system: LNCaP; assay: Cytotoxicity against human LNCAP cells at 1 ug/ml relative to control; type: functional
# [13] = Cytotoxicity against human MEXF 462NL cells at 0.001 ug/ml relative to control; type: functional
# [14] = Cytotoxicity against human OVXF 1619L cells; type: functional, cell-based
# Outline: (§2)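 Monolayer cell survival and proliferation assay run across a panel of 36 human tumor cell lines, with IC50 determined from the resulting growth data.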
# [15] = Cytotoxicity against human RXF 393NL cells; type: functional, cell-based; outline: as §2
# [16] = test system: NCI-H460; assay: Cytotoxicity against human H460 cells at 1 ug/ml relative to control; type: functional
# [17] = Cytotoxicity against human PXF 1752L cells; type: functional, cell-based; outline: as §2
# [18] = Cytotoxicity against human MAXF 401NL cells at 10 ug/ml relative to control; type: functional
# [19] = test system: HT-29; assay: Cytotoxicity against human HT-29 cells; type: functional, cell-based
# Outline: (§3)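 Monolayer cell survival and proliferation assay, run within a panel of 36 human tumor cell lines; IC50 determined per cell line.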
# [20] = Cytotoxicity against human RXF 393NL cells at 1 ug/ml relative to control; type: functional
# [21] = Cytotoxicity against human BXF 1218L cells at 1 ug/ml relative to control; type: functional
# [22] = Cytotoxicity against human PAXF 1657L cells at 1 ug/ml relative to control; type: functional
# [23] = Cytotoxicity against human OVXF 899L cells at 0.01 ug/ml relative to control; type: functional
# [24] = Cytotoxicity against human MEXF 514L cells at 0.001 ug/ml relative to control; type: functional
# [25] = test system: DU-145; assay: Cytotoxicity against human DU145 cells at 0.001 ug/ml relative to control; type: functional
# [26] = Cytotoxicity against human PAXF 1657L cells at 0.1 ug/ml relative to control; type: functional
# [27] = Cytotoxicity against human MEXF 394NL cells at 10 ug/ml relative to control; type: functional
# [28] = Cytotoxicity against human LXFA 526L cells at 1 ug/ml relative to control; type: functional
# [29] = test system: CWR22R; assay: Cytotoxicity against human 22Rv1 cells at 1 ug/ml relative to control; type: functional
# [30] = Cytotoxicity against human PAXF 1657L cells; type: functional, cell-based; outline: as §2
# [31] = test system: T-24; assay: Cytotoxicity against human T24 cells at 0.1 ug/ml relative to control; type: functional
# [32] = Cytotoxicity against human PC3M cells at 0.001 ug/ml relative to control; type: functional, PC-3M
# [33] = test system: HT-29; assay: Cytotoxicity against human HT-29 cells at 0.01 ug/ml relative to control; type: functional
# [34] = Cytotoxicity against human RXF 393NL cells at 10 ug/ml relative to control; type: functional
# [35] = Cytotoxicity against human MAXF 401NL cells; type: functional, cell-based; outline: as §1
# [36] = test system: SF-268; assay: Cytotoxicity against human SF268 cells at 10 ug/ml relative to control; type: functional
# [37] = test system: PANC-1; assay: Cytotoxicity against human PANC1 cells at 0.001 ug/ml relative to control; type: functional
# [38] = Cytotoxicity against human PXF 1752L cells at 0.001 ug/ml relative to control; type: functional
# [39] = Cytotoxicity against human LXFA 629L cells at 10 ug/ml relative to control; type: functional
# [40] = Cytotoxicity against human MEXF 520L cells at 0.01 ug/ml relative to control; type: functional
# [41] = Cytotoxicity against human LXFA 629L cells at 1 ug/ml relative to control; type: functional
# [42] = Cytotoxicity against human PC3M cells at 1 ug/ml relative to control; type: functional, PC-3M
# [43] = Cytotoxicity against human RXF 1781L cells at 0.01 ug/ml relative to control; type: functional
# [44] = test system: DU-145; assay: Cytotoxicity against human DU145 cells at 1 ug/ml relative to control; type: functional
# [45] = Cytotoxicity against human MEXF 276L cells at 1 ug/ml relative to control; type: functional, MEXF276L
# [46] = Cytotoxicity against human MAXF 401NL cells at 0.1 ug/ml relative to control; type: functional
# [47] = test system: NCI-H460; assay: Cytotoxicity against human H460 cells; type: functional, cell-based; outline: as §3
# [48] = test system: MCF7; assay: Cytotoxicity against human MCF7 cells at 0.1 ug/ml relative to control; type: functional
# [49] = test system: PANC-1; assay: Cytotoxicity against human PANC1 cells at 1 ug/ml relative to control; type: functional
# [50] = Cytotoxicity against human LXFA 629L cells at 0.01 ug/ml relative to control; type: functional
smiles,measurement,setting,value
C=C1[C@@H](O)[C@H]2O[C@@]2(C[C@H]2C(C)=CC[C@H]3C(C)(C)CCC[C@]23C)[C@@H](O)[C@H]1O [EPOXYPHOLAMIN D],Activity,[1],41%
same,Activity,[2],71%
same,Activity,[3],16%
same,Activity,[4],91%
same,Activity,[5],81%
same,Activity,[6],85%
same,Activity,[7],5%
same,Activity,[8],82%
same,IC50,[9],5.32 µM
same,IC70,[9],4.01 µg/mL
same,IC90,[9],8.33 µg/mL
same,Activity,[10],1%
same,IC50,[11],3.2 µM
same,IC70,[11],3.08 µg/mL
same,IC90,[11],8.22 µg/mL
same,Activity,[12],136%
same,Activity,[13],133%
same,IC50,[14],10.2 µM
same,IC70,[14],6.09 µg/mL
same,IC90,[14],10 µg/mL
same,IC50,[15],11.8 µM
same,IC70,[15],6.53 µg/mL
same,IC90,[15],10 µg/mL
same,Activity,[16],86%
same,IC50,[17],2.29 µM
same,IC70,[17],3.05 µg/mL
same,IC90,[17],12.3 µg/mL
same,Activity,[18],12%
same,IC50,[19],10.8 µM
same,IC70,[19],5.73 µg/mL
same,IC90,[19],8.41 µg/mL
same,Activity,[20],118%
same,Activity,[21],29%
same,Activity,[22],73%
same,Activity,[23],104%
same,Activity,[24],119%
same,Activity,[25],91%
same,Activity,[26],92%
same,Activity,[27],6%
same,Activity,[28],119%
same,Activity,[29],48%
same,IC50,[30],6.32 µM
same,IC70,[30],4.7 µg/mL
same,IC90,[30],9.65 µg/mL
same,Activity,[31],104%
same,Activity,[32],120%
same,Activity,[33],113%
same,Activity,[34],10%
same,IC50,[35],2.57 µM
same,IC70,[35],3.16 µg/mL
same,IC90,[35],11.4 µg/mL
same,Activity,[36],1%
same,Activity,[37],90%
same,Activity,[38],95%
same,Activity,[39],6%
same,Activity,[40],96%
same,Activity,[41],53%
same,Activity,[42],18%
same,Activity,[43],95%
same,Activity,[44],90%
same,Activity,[45],59%
same,Activity,[46],110%
same,IC50,[47],7.48 µM
same,IC70,[47],4.73 µg/mL
same,IC90,[47],8.23 µg/mL
same,Activity,[48],96%
same,Activity,[49],68%
same,Activity,[50],87%
